Source: ChEMBL document CHEMBL1123146, “Design, synthesis, and evaluation of omega-iodovinyl- and omega-iodoalkyl-substituted methyl-branched long-chain fatty acids” (J Med Chem, 1985)

How the values were obtained:
Rattus norvegicus [1] = assay: Concentration was measured in kidney tissue of unfasted Fischer 344 rats administered intravenously after 60 minute (radiolabeled with [125I]-; assay type: ADME, organism-based; conditions: in vivo, iv, 1 h
Method in brief: (§1)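 Female Fischer 344 rats, 10-12 weeks old, 170-200 g, with food and water ad libitum. The 125I-fatty acid was taken up in ethanol, added dropwise to stirred 6% BSA at ~40 °C (final ethanol 10%), filtered, and given as 0.5 mL via lateral tail vein under ether anesthesia. Rats were killed by cervical fracture; blood was taken by cardiac puncture. Organs were rinsed, blotted, weighed and gamma-counted against injectate standards to give %ID/g. Five rats per time point.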

Rattus norvegicus [2] = assay: Concentration was measured in kidney tissue of unfasted Fischer 344 rats administered intravenously after 2 minute (radiolabeled with [125I]-; assay type: ADME, organism-based; conditions: in vivo, iv, 2 min; method in brief: as §1
Rattus norvegicus [3] = assay: Concentration was measured in liver tissue f unfasted Fischer 344 rats administered intravenously after 10 minute (radiolabeled with [125I]-; assay type: ADME, organism-based; conditions: in vivo, iv, 10 min; method in brief: as §1
Rattus norvegicus [4] = assay: Concentration was measured in liver tissue of unfasted Fischer 344 rats administered intravenously after 60 minute (radiolabeled with [125I]-; assay type: ADME, organism-based; conditions: in vivo, iv, 1 h; method in brief: as §1
Rattus norvegicus [5] = assay: Concentration was measured in liver tissue of unfasted Fischer 344 rats administered intravenously after 2 minute (radiolabeled with [125I]-; assay type: ADME, organism-based; conditions: in vivo, iv, 2 min; method in brief: as §1
Rattus norvegicus [6] = assay: Concentration was measured in liver tissue of unfasted Fischer 344 rats administered intravenously after 5 minute (radiolabeled with [125I]-; assay type: ADME, organism-based; conditions: in vivo, iv, 5 min; method in brief: as §1
Rattus norvegicus [7] = assay: Concentration was measured in lungs tissue of unfasted Fischer 344 rats administered intravenously after 10 minute (radiolabeled with [125I]-; assay type: ADME, organism-based, Lung; conditions: in vivo, iv, 10 min; method in brief: as §1
Rattus norvegicus [8] = assay: Concentration was measured in lungs tissue of unfasted Fischer 344 rats administered intravenously after 2 minute (radiolabeled with [125I]-; assay type: ADME, organism-based, Lung; conditions: in vivo, iv, 2 min; method in brief: as §1
Rattus norvegicus [9] = assay: Concentration was measured in heart tissue of unfasted Fischer 344 rats administered intravenously after 2 minute (radiolabeled with [125I]-; assay type: ADME, organism-based; conditions: in vivo, iv, 2 min; method in brief: as §1
Rattus norvegicus [10] = assay: Concentration was measured in heart tissue of unfasted Fischer 344 rats administered intravenously after 5 minute (radiolabeled with [125I]-; assay type: ADME, organism-based; conditions: in vivo, iv, 5 min; method in brief: as §1
Rattus norvegicus [11] = assay: Concentration was measured in heart tissue of unfasted Fischer 344 rats administered intravenously after 60 minute (radiolabeled with [125I]-; assay type: ADME, organism-based; conditions: in vivo, iv, 1 h; method in brief: as §1
Rattus norvegicus [12] = assay: Concentration was measured in heart tissue of unfasted Fischer 344 rats administered intravenously after 10 min (radiolabeled with [125I]-; assay type: ADME, organism-based; conditions: in vivo, iv; method in brief: as §1
Rattus norvegicus [13] = assay: Concentration was measured in kidney tissue of unfasted Fischer 344 rats administered intravenously after 10 minute (radiolabeled with [125I]-; assay type: ADME, organism-based; conditions: in vivo, iv, 10 min; method in brief: as §1
Rattus norvegicus [14] = assay: Concentration was measured in kidney tissue of unfasted Fischer 344 rats administered intravenously after 5 minute (radiolabeled with [125I]-; assay type: ADME, organism-based; conditions: in vivo, iv, 5 min; method in brief: as §1
Rattus norvegicus [15] = assay: Concentration was measured in lungs tissue of unfasted Fischer 344 rats administered intravenously after 5 minute (radiolabeled with [125I]-; assay type: ADME, organism-based, Lung; conditions: in vivo, iv, 5 min; method in brief: as §1
Rattus norvegicus [16] = assay: Concentration was measured in blood tissue of unfasted Fischer 344 rats administered intravenously after 10 minute (radiolabeled with [125I]-; assay type: ADME, organism-based; conditions: in vivo, iv, 10 min; method in brief: as §1
Rattus norvegicus [17] = assay: Concentration was measured in blood tissue of unfasted Fischer 344 rats administered intravenously after 60 minute (radiolabeled with [125I]-; assay type: ADME, organism-based; conditions: in vivo, iv, 1 h; method in brief: as §1
Rattus norvegicus [18] = assay: Concentration was measured in blood tissue of unfasted Fischer 344 rats administered intravenously after 2 minute (radiolabeled with [125I]-; assay type: ADME, organism-based; conditions: in vivo, iv, 2 min; method in brief: as §1
Rattus norvegicus [19] = assay: Concentration was measured in blood tissue of unfasted Fischer 344 rats administered intravenously after 5 minute (radiolabeled with [125I]-; assay type: ADME, organism-based; conditions: in vivo, iv, 5 min; method in brief: as §1
Rattus norvegicus [20] = assay: Concentration was measured in thyroid tissue of unfasted Fischer 344 rats administered intravenously after 10 minute (radiolabeled with [125I]-; assay type: ADME, organism-based, Thyroid gland; conditions: in vivo, iv, 10 min
Method in brief: (§2)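 Female Fischer 344 rats, five per time point, each given 11 μCi of the ¹²⁵I-labeled fatty acid (~269 mCi/mmol) via a lateral tail vein in 0.5 mL of 6% BSA (10% ethanol) under ether anesthesia. Blood was drawn by cardiac puncture; organs were rinsed, weighed and gamma-counted against injectate standards. Output is % injected dose/g and mean heart/blood ratio.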

Rattus norvegicus [21] = assay: Concentration was measured in thyroid tissue of unfasted Fischer 344 rats administered intravenously after 2 minute (radiolabeled with [125I]-; assay type: ADME, organism-based, Thyroid gland; conditions: in vivo, iv, 2 min
Method in brief: (§3)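 Female Fischer 344 rats, 10–12 weeks old (170–200 g), with food and water ad libitum, five per time point. The radioiodinated fatty acid was dissolved in ethanol, added to 6% BSA at ~40 °C (final 10% ethanol), filtered, and injected into a lateral tail vein (0.5 mL) under ether anesthesia. Blood was taken by cardiac puncture; organs were rinsed, blotted, weighed and gamma-counted against injectate standards. Output is % injected dose/g.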

Rattus norvegicus [22] = assay: Concentration was measured in thyroid tissue of unfasted Fischer 344 rats administered intravenously after 5 minute (radiolabeled with [125I]-; assay type: ADME, organism-based, Thyroid gland; conditions: in vivo, iv, 5 min; method in brief: as §3
Rattus norvegicus [23] = assay: Concentration was measured in thyroid tissue of unfasted Fischer 344 rats administered intravenously after 60 minute (radiolabeled with [125I]-; assay type: ADME, organism-based, Thyroid gland; conditions: in vivo, iv, 1 h; method in brief: as §3
Rattus norvegicus [24] = assay: Concentration was measured in lungs tissue of unfasted Fischer 344 rats administered intravenously after 60 minute (radiolabeled with [125I]-; assay type: ADME, organism-based, Lung; conditions: in vivo, iv, 1 h; method in brief: as §1
Rattus norvegicus [25] = assay: Concentration was measured in mean heart/blood tissue of unfasted Fischer 344 rats administered intravenously after 10 minute (radiolabeled with [125I]-; assay type: ADME, organism-based; conditions: iv, 10 min; method in brief: as §2
Rattus norvegicus [26] = assay: Concentration was measured in mean heart/blood tissue of unfasted Fischer 344 rats administered intravenously after 2 minute (radiolabeled with [125I]-; assay type: ADME, organism-based; conditions: in vivo, iv, 2 min
Rattus norvegicus [27] = species: Rattus norvegicus; assay: Specific activity was determined with radioiodinated iodine-125; assay type: functional
Rattus norvegicus [28] = assay: Concentration was measured in mean heart/blood tissue of fasted Fischer 344 rats administered intravenously after 5 minute (radiolabeled with [125I]-; conditions: in vivo, iv, 5 min
Rattus norvegicus [29] = assay: Concentration was measured in mean heart/blood tissue of fasted Fischer 344 rats administered intravenously after 60 minute (radiolabeled with [125I]-; conditions: in vivo, iv, 1 h

Distribution (Rattus norvegicus [1]): 0.59%
Distribution (Rattus norvegicus [2]): 1.35%
Distribution (Rattus norvegicus [3]): 2.54%
Distribution (Rattus norvegicus [4]): 0.95%
Distribution (Rattus norvegicus [5]): 3.93%
Distribution (Rattus norvegicus [6]): 2.5%
Distribution (Rattus norvegicus [7]): 1.16%
Distribution (Rattus norvegicus [8]): 1.75%
Distribution (Rattus norvegicus [9]): 2.68%
Distribution (Rattus norvegicus [10]): 1.93%
Distribution (Rattus norvegicus [11]): 0.95%
Distribution (Rattus norvegicus [12]): 1.77%
Distribution (Rattus norvegicus [13]): 0.96%
Distribution (Rattus norvegicus [14]): 1.06%
Distribution (Rattus norvegicus [15]): 1.03%
Distribution (Rattus norvegicus [16]): 1.31%
Distribution (Rattus norvegicus [17]): 0.72%
Distribution (Rattus norvegicus [18]): 2.47%
Distribution (Rattus norvegicus [19]): 1.43%
Distribution (Rattus norvegicus [20]): 43.3%
Distribution (Rattus norvegicus [21]): 22.5%
Distribution (Rattus norvegicus [22]): 30.2%
Distribution (Rattus norvegicus [23]): 217%
Distribution (Rattus norvegicus [24]): 0.68%
Distribution (Rattus norvegicus [25]): 1.35%
Distribution (Rattus norvegicus [26]): 1.09%
Distribution (Rattus norvegicus [28]): 1.35%
Distribution (Rattus norvegicus [29]): 1.32%
Compound: CC(CCCCCCCCCCCCCCI)CC(=O)O (centres undefined)
Specific activity (Rattus norvegicus [27]): 0.269 Ci mM-1
